From ChEMBL document CHEMBL4680084, “New β-Lactam Derivatives Modulate Cell Adhesion and Signaling Mediated by RGD-Binding and Leukocyte Integrins” (J Med Chem, 2016)
Numbered stars: 1 amine (or outer) side, 2 acyl side, 3 side chain; on linkers, the order of the positions; unused ones are H or OH. Square brackets hold non-standard residues; d marks the D form. Peptide text beside a SMILES is read from it. * marks the point of attachment. X1 = O=C(Cc1ccc(N[*:1])cc1)[*:2]; NH(2-Me-phenyl) = Cc1ccccc1N*; CO = O=C([*:1])[*:2]

Key:
Integrin alpha-V/beta-3 [1] = target: T1, Integrin alpha-V/beta-3 (Homo sapiens, UniProt P05106+P06756); test: Inhibition of fibronectin binding to human recombinant alphaVbeta3 expressed in HEK293 cells incubated for 1 hr by […] competitive solid-phase binding assay; format: cell-based
SK-MEL-24 = test: Toxicity in human SK-MEL-24 cells assessed as induction of cell necrosis and/or apoptosis incubated for 3 hrs by annexin V-PE and 7-AAD staining based by flow cytometry; conditions: sk-mel-24, 3 h
Method in brief: (§1)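 After 3 h incubation, cells resuspended in complete medium and stained with annexin V-PE/7-AAD reagent for 20 min at room temperature in the dark. Flow cytometry sorted cells into viable, early apoptotic and late apoptotic/necrotic populations.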

Integrin alpha-4/beta-1 [2] = target: T2, Integrin alpha-4/beta-1 (Homo sapiens, UniProt P05556+P13612); test: Agonist activity at alpha4beta1 in human Jurkat E6.1 cells assessed as increase in cell adhesion to VCAM1 pre-incubated for 30 mins before VCAM1 and further incubated for 30 mins by […]; format: cell-based
Method in brief: (§2)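 Jurkat E6.1 cells labelled with CellTracker green CMFDA (12.5 µM, 30 min, 37 °C), washed, then pre-incubated 30 min at 37 °C with compound or methanol. Plated at 500,000/well on VCAM-1 (α4β1) or ICAM-1 (αLβ2) coated wells (5 µg/mL) for 30 min at 37 °C. Cells lysed in 0.5% Triton X-100; fluorescence read Ex485/Em535. Quadruplicate, at least three repeats.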

HEL = test: Toxicity in human HEL cells assessed as induction of cell necrosis and/or apoptosis incubated for 3 hrs by annexin V-PE and 7-AAD staining based by flow cytometry; method in brief: as §1
K562 = test: Toxicity in human K562 cells assessed as induction of cell necrosis and/or apoptosis incubated for 3 hrs by annexin V-PE and 7-AAD staining based by flow cytometry; conditions: k562, 3 h; method in brief: as §1
MCF7 = test: Toxicity in human MCF7 cells assessed as induction of cell necrosis and/or apoptosis incubated for 3 hrs by annexin V-PE and 7-AAD staining based by flow cytometry; conditions: mcf7, 3 h; method in brief: as §1
Integrin alpha-4/beta-1 [3] = target: T2, Integrin alpha-4/beta-1; test: Antagonist activity at alpha4beta1 in human Jurkat E6.1 cells assessed as reduction in cell adhesion to VCAM1 pre-incubated for 30 mins before VCAM1 and further incubated for 30 mins by […]; format: cell-based
[4] = target: T3, Integrin alpha-IIb/beta-3 (Homo sapiens, UniProt P05106+P08514); test: Inhibition of fibrinogen binding to alpha2bbeta3 isolated from human HEL cells incubated for 1 hr by […] competitive solid-phase binding assay
Integrin alpha-V/beta-5 [5] = target: T4, Integrin alpha-V/beta-5 (Homo sapiens, UniProt P06756+P18084); test: Agonist activity at alphaVbeta5 in human MCF7 cells assessed as increase in cell adhesion to fibrinogen pre-incubated for 30 mins before fibrinogen and further incubated for 1 hr by nitrophenyl-N-acetyl-beta-D-glucosaminide substrate based chromogenic assay
Method in brief: (§3)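 Compound or methanol vehicle pre-incubated with cells for 30 min at room temperature. Cells then plated on wells coated overnight at 4 °C with fibronectin 10 µg/mL (SK-MEL-24, K562, HT-29) or fibrinogen 10 µg/mL (MCF7, HEL). Seeding was 50,000 cells/well, or 100000 for HEL. Adhesion ran 1 h at room temperature. Wells washed with 1% BSA/PBS. Adherent cells read by hexosaminidase substrate, absorbance 405 nm. Quadruplicate, at least three repeats.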

Integrin alpha-5/beta-1 [6] = target: T5, Integrin alpha-5/beta-1 (Homo sapiens, UniProt P05556+P08648); test: Inhibition of fibronectin binding to alpha5beta1 isolated from human K562 cells incubated for 1 hr by […] competitive solid-phase binding assay; format: tissue-based
Method in brief: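 Plates coated overnight at 4 °C in carbonate buffer pH 9.6 with fibronectin 0.5 µg/mL (αvβ3, αvβ6, α5β1), fibrinogen 10 µg/mL (αIIbβ3, αvβ5) or ICAM-1 (αLβ2). Blocked 1 h in buffer containing Ca/Mg/Mn 1 mM each and 1% BSA. Purified integrin (3–10 µg/mL) incubated with compound (10⁻⁴–10⁻¹⁰ M) 1 h at room temperature. Bound integrin detected with primary antibody then AlexaFluor488 secondary, Ex485/Em535. Duplicate, at least three repeats.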

Integrin alpha-5/beta-1 [7] = target: T5, Integrin alpha-5/beta-1; test: Agonist activity at alpha5beta1 in human K562 cells assessed as increase in cell adhesion to fibronectin pre-incubated for 30 mins before fibronectin and further incubated for 1 hr by nitrophenyl-N-acetyl-beta-D-glucosaminide substrate based chromogenic assay; method in brief: as §3
Integrin alpha-4/beta-1 [8] = target: T2, Integrin alpha-4/beta-1; test: Inhibition of fibronectin binding to […] isolated from human Jurkat E6.1 cells incubated for 1 hr by scintillation-proximity assay based competitive solid-phase binding assay; format: tissue-based
Integrin alpha-V/beta-6 [9] = target: T6, Integrin alpha-V/beta-6 (Homo sapiens, UniProt P06756+P18564); test: Inhibition of fibronectin binding to alphaVbeta6 isolated form human HT-29 cells incubated for 1 hr by […] competitive solid-phase binding assay; format: tissue-based
[10] = target: T7, Integrin alpha-L/beta-2 (LFA-1) (Homo sapiens, UniProt P05107+P20701); test: Antagonist activity at alphaLbeta2 in human Jurkat E6.1 cells assessed as reduction in cell adhesion to ICAM1 pre-incubated for 30 mins before ICAM1 and further incubated for 30 mins by […]; format: cell-based; method in brief: as §2
Integrin alpha-V/beta-5 [11] = target: T4, Integrin alpha-V/beta-5; test: Inhibition of fibrinogen binding to alphaVbeta5 isolated form human mCf7 cells incubated for 1 hr by […] competitive solid-phase binding assay
HT-29 = test: Toxicity in human HT-29 cells assessed as induction of cell necrosis and/or apoptosis incubated for 3 hrs by annexin V-PE and 7-AAD staining based by flow cytometry; conditions: ht-29, 3 h; method in brief: as §1
Integrin alpha-V/beta-6 [12] = target: T6, Integrin alpha-V/beta-6; test: Antagonist activity at alphaVbeta6 in human HT-29 cells assessed as reduction in cell adhesion to fibronectin pre-incubated for 30 mins before fibronectin and further incubated for 1 hr by nitrophenyl-N-acetyl-beta-D-glucosaminide substrate based chromogenic assay
Method in brief: (§4)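 Compound or methanol vehicle pre-incubated with cells for 30 min at room temperature. Cells then plated on wells coated overnight at 4 °C with fibronectin 10 µg/mL (SK-MEL-24, K562, HT-29) or fibrinogen 10 µg/mL (MCF7, HEL). Seeding was 50,000 cells/well, or 100000 for HEL. Adhesion ran 1 h at room temperature. Wells washed with 1% BSA/PBS. Quadruplicate, at least three repeats.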

[13] = target: T3, Integrin alpha-IIb/beta-3; test: Agonist activity at alpha2bbeta3 in human HEL cells assessed as increase in cell adhesion to fibrinogen pre-incubated for 30 mins before fibrinogen and further incubated for 1 hr by nitrophenyl-N-acetyl-beta-D-glucosaminide substrate based chromogenic assay; method in brief: as §4
Integrin alpha-V/beta-3 [14] = target: T1, Integrin alpha-V/beta-3; test: Antagonist activity at alphaVbeta3 in human SK-MEL-24 cells assessed as reduction in cell adhesion to fibronectin pre-incubated for 30 mins before fibronectin and further incubated for 1 hr by nitrophenyl-N-acetyl-beta-D-glucosaminide substrate based chromogenic assay; method in brief: as §4
Integrin alpha-V/beta-6 [15] = target: T6, Integrin alpha-V/beta-6; test: Agonist activity at alphaVbeta6 in human HT-29 cells assessed as increase in cell adhesion to fibronectin pre-incubated for 30 mins before fibronectin and further incubated for 1 hr by nitrophenyl-N-acetyl-beta-D-glucosaminide substrate based chromogenic assay; method in brief: as §3
Integrin alpha-V/beta-3 [16] = target: T1, Integrin alpha-V/beta-3; test: Agonist activity at alphaVbeta3 in human SK-MEL-24 cells assessed as increase in cell adhesion to fibronectin pre-incubated for 30 mins before fibronectin and further incubated for 1 hr by nitrophenyl-N-acetyl-beta-D-glucosaminide substrate based chromogenic assay; method in brief: as §3
[17] = target: T7, Integrin alpha-L/beta-2 (LFA-1); test: Agonist activity at alphaLbeta2 in human Jurkat E6.1 cells assessed as increase in cell adhesion to ICAM1 pre-incubated for 30 mins before ICAM1 and further incubated for 30 mins by […]; format: cell-based; method in brief: as §2
[18] = target: T3, Integrin alpha-IIb/beta-3; test: Antagonist activity at alpha2bbeta3 in human HEL cells assessed as reduction in cell adhesion to fibrinogen pre-incubated for 30 mins before fibrinogen and further incubated for 1 hr by nitrophenyl-N-acetyl-beta-D-glucosaminide substrate based chromogenic assay; method in brief: as §4
Integrin alpha-V/beta-5 [19] = target: T4, Integrin alpha-V/beta-5; test: Antagonist activity at alphaVbeta5 in human MCF7 cells assessed as reduction in cell adhesion to fibrinogen pre-incubated for 30 mins before fibrinogen and further incubated for 1 hr by nitrophenyl-N-acetyl-beta-D-glucosaminide substrate based chromogenic assay; method in brief: as §4
Integrin alpha-5/beta-1 [20] = target: T5, Integrin alpha-5/beta-1; test: Antagonist activity at alpha5beta1 in human K562 cells assessed as reduction in cell adhesion to fibronectin pre-incubated for 30 mins before fibronectin and further incubated for 1 hr by nitrophenyl-N-acetyl-beta-D-glucosaminide substrate based chromogenic assay; method in brief: as §3

Row | Compound | Activity (SK-MEL-24) | EC50 (Integrin alpha-4/beta-1 [2]) | Activity (HEL) | Activity (K562) | Activity (MCF7) | IC50 (Integrin alpha-4/beta-1 [3]) | EC50 (Integrin alpha-V/beta-5 [5]) | IC50 [10] | Activity (HT-29) | IC50 (Integrin alpha-V/beta-6 [12]) | EC50 [13] | IC50 (Integrin alpha-V/beta-3 [14]) | EC50 (Integrin alpha-V/beta-6 [15]) | EC50 (Integrin alpha-V/beta-3 [16]) | EC50 [17] | IC50 [18] | IC50 (Integrin alpha-V/beta-5 [19]) | IC50 (Integrin alpha-5/beta-1 [20]) | also measured
1 | O=C(O)CC1CC(=O)N1 (stereo not drawn) | Non-Toxic | > 5 µM | Non-Toxic | Non-Toxic | Non-Toxic | > 5 µM | 0.376 µM | 1.63 µM | Non-Toxic | > 5 µM | 0.311 µM | 0.0409 µM | > 5 µM |  |  |  |  |  | IC50 (Integrin alpha-V/beta-3 [1]): 0.0019 µM; IC50 [4]: 0.265 µM; IC50 (Integrin alpha-5/beta-1 [6]): > 1 µM; EC50 (Integrin alpha-5/beta-1 [7]): 1.03 µM; IC50 (Integrin alpha-4/beta-1 [8]): > 1 µM; IC50 (Integrin alpha-V/beta-6 [9]): > 1 µM; IC50 (Integrin alpha-V/beta-5 [11]): 0.0024 µM
2 | NCc1ccc(NC(=O)N2C(=O)C[C@H]2C(=O)O)cc1.O=C(O)C(F)(F)F | Non-Toxic | > 5 µM | Non-Toxic | Non-Toxic | Non-Toxic | > 5 µM | > 5 µM | > 5 µM | Non-Toxic | > 5 µM | > 5 µM | > 5 µM | > 5 µM | > 5 µM | > 5 µM | > 5 µM | > 5 µM |  | 
3 | O=C(O)CC1CC(=O)N1C(=O)NCc1ccccc1 (stereo not drawn) | Non-Toxic | > 5 µM | Non-Toxic | Non-Toxic | Non-Toxic | > 5 µM | > 5 µM | > 5 µM | Non-Toxic | > 5 µM | > 5 µM | > 5 µM | > 5 µM | > 5 µM | > 5 µM | > 5 µM | > 5 µM | 0.417 µM | 
4 | CC(C)[C@@H]1NC(=O)[C@@H](Cc2ccccc2)NC(=O)[C@H](CC(=O)O)NC(=O)CNC(=O)[C@H](CCCN=C(N)N)NC1=O [CYCLORGDFV] | Non-Toxic |  | Non-Toxic | Non-Toxic | Non-Toxic |  |  |  | Non-Toxic |  |  |  |  |  |  |  |  |  | 
5 | H-GRGDTP-OH | Non-Toxic |  | Non-Toxic | Non-Toxic | Non-Toxic |  |  |  | Non-Toxic | > 5 µM | > 5 µM | 0.925 µM | > 5 µM |  |  | > 5 µM | 0.0342 µM | 0.00062 µM | 
6 | CCCCS(=O)(=O)N[C@@H](Cc1ccc(OCCCCC2CCNCC2)cc1)C(=O)O [TIROFIBAN] | Non-Toxic |  | Non-Toxic | Non-Toxic | Non-Toxic |  |  |  | Non-Toxic |  |  |  |  |  |  |  |  |  | 
7 | Nc1ccc(CNC(=O)N2C(=O)CC2CC(=O)NCCC(=O)O)cc1.O=C(O)C(F)(F)F (stereo not drawn) | Non-Toxic | > 5 µM | Non-Toxic | Non-Toxic | Non-Toxic | > 5 µM | > 5 µM | > 5 µM | Non-Toxic | > 5 µM | > 5 µM | > 5 µM | > 5 µM | > 5 µM | > 5 µM | > 5 µM | > 5 µM | 1.05 µM | 
8 | Ac-DRLDS-OH | Non-Toxic |  | Non-Toxic | Non-Toxic | Non-Toxic |  |  |  | Non-Toxic | > 5 µM | > 5 µM |  | > 5 µM |  |  | > 5 µM | 2.28 µM | > 5 µM | EC50 (Integrin alpha-5/beta-1 [7]): > 5 µM
9 | Cc1ccccc1NC(=O)Nc1ccc(CC(=O)N[C@@H](CC(C)C)C(=O)N[C@@H](CC(=O)O)C(=O)N[C@H](C(=O)N2CCC[C@H]2C(=O)O)C(C)C)cc1 ({NH(2-Me-phenyl)-CO}-[X1]LDVP-OH) | Non-Toxic |  | Non-Toxic | Non-Toxic | Non-Toxic |  |  | 0.00084 µM | Non-Toxic |  |  |  |  |  |  |  |  |  | 
